Data: publication PMC3177601 (Bioorganic & medicinal chemistry letters, 2009)
Where two headings read alike, the source gives them in different places. Each block holds one compound with its values, some of them ahead of it.

Assays:
M3 = M3 (Homo sapiens, UniProt P20309); experiment: M3 calcium mobilization assay in M3 CHO cells; type: cell-based; settings: at 30 μM
Summary of the method: (§1)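 Test compound at 30 μM is added with an EC20 concentration of ACh. Readout is intracellular calcium mobilization in CHO cells expressing the given mAChR subtype; M2 and M4 cells are co-transfected with Gqi5 for calcium coupling. Values are means of at least three independent determinations.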

M5 [1] = target: T1, M5 (Homo sapiens, UniProt P08912); experiment: M5 fold-shift experiments of the ACh CRC in M5 CHO cells; type: cell-based; settings: 30 μM compound
T1 sequence (P08912 1-532): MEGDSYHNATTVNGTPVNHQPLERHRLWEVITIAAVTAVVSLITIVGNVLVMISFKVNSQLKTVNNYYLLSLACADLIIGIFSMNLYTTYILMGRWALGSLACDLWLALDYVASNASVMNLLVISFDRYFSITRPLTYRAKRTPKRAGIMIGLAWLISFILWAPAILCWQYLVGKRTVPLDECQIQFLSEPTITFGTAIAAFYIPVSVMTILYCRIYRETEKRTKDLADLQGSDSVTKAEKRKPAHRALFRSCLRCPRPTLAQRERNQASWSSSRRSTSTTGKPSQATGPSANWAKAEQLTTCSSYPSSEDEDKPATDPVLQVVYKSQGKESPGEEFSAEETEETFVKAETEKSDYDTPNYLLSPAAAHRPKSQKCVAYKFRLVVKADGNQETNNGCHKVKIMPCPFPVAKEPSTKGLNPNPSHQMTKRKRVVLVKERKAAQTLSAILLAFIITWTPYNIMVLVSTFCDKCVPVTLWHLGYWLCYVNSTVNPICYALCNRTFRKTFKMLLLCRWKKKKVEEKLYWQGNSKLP
Summary of the method: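 Fold-shift assay in M5 CHO cells: a full ACh concentration-response curve is run with or without 30 μM test compound, read out as intracellular calcium mobilization. Potentiation is taken as the leftward shift of the ACh curve. Values are means of at least three independent determinations.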

M2 = target: T2, M2 (Homo sapiens, UniProt P08172); experiment: M2 calcium mobilization assay in M2 CHO cells co-transfected with Gqi5; type: cell-based
T2 sequence (P08172 1-466): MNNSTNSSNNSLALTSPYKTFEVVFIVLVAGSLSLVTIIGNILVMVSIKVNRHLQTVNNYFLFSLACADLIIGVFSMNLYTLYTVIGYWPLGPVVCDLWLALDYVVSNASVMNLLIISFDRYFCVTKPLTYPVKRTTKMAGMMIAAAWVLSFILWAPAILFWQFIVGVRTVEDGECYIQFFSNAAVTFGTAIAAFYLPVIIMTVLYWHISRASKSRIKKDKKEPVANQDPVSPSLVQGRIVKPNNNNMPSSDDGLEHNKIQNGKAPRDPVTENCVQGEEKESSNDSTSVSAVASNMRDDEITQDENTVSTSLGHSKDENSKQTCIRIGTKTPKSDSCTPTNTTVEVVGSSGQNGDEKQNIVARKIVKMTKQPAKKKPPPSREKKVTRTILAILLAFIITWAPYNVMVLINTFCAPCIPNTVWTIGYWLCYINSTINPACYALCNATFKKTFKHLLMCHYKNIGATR
Summary of the method: as §1

M4 = target: T3, M4 (Homo sapiens, UniProt P08173); experiment: M4 calcium mobilization assay in M4 CHO cells co-transfected with Gqi5; type: cell-based
T3 sequence (P08173 1-479): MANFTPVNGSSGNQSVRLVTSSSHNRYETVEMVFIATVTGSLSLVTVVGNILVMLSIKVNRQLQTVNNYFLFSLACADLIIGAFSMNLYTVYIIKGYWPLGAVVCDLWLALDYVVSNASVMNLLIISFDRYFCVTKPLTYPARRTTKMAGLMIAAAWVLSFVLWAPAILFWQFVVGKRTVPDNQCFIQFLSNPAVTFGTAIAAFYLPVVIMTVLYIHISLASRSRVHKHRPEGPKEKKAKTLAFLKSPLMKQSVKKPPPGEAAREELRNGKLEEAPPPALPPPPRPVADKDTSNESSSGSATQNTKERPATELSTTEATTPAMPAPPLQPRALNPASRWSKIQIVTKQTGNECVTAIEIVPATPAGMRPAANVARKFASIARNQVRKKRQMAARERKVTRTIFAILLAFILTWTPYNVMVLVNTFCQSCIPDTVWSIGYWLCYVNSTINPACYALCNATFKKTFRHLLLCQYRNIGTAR
Summary of the method: as §1

M5 [2] = target: T1, M5; settings: 30 μM compound; cited from earlier work
M5 [3] = target: T1, M5; settings: cited from earlier work
M1 = target: T4, M1 (Homo sapiens, UniProt P11229); experiment: M1 PAM intracellular calcium mobilization assay in M1 CHO cells; type: cell-based; settings: at 30 μM
T4 sequence (P11229 1-460): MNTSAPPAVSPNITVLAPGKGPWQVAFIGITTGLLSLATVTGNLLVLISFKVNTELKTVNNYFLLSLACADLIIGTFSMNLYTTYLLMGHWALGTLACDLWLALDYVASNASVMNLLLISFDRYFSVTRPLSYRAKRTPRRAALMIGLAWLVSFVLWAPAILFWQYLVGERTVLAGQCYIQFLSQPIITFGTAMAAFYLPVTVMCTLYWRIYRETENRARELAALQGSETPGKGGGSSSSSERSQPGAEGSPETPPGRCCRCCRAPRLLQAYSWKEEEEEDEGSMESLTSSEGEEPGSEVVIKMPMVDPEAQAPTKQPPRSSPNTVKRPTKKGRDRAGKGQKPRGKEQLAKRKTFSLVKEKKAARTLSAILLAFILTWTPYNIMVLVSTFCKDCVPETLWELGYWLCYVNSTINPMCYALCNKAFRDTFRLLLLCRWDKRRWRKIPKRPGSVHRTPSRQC
Summary of the method: as §1

M1–M4 = experiment: mAChR selectivity CRCs at M1-M5 CHO cells with submaximal ACh; type: cell-based; settings: CRCs at M1-M5 CHO cells with EC20 of ACh
Summary of the method: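 Test compound concentration-response curves are run against an EC20 of ACh in mAChR-expressing CHO cells, read out as intracellular calcium mobilization. M2 and M4 lines are co-transfected with Gqi5. Response is expressed as % of ACh maximum. Values are means of at least three independent determinations.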

[4] = at 30 μM, cells co-transfected with Gqi5

Sequence of M3 (P20309 whole entry): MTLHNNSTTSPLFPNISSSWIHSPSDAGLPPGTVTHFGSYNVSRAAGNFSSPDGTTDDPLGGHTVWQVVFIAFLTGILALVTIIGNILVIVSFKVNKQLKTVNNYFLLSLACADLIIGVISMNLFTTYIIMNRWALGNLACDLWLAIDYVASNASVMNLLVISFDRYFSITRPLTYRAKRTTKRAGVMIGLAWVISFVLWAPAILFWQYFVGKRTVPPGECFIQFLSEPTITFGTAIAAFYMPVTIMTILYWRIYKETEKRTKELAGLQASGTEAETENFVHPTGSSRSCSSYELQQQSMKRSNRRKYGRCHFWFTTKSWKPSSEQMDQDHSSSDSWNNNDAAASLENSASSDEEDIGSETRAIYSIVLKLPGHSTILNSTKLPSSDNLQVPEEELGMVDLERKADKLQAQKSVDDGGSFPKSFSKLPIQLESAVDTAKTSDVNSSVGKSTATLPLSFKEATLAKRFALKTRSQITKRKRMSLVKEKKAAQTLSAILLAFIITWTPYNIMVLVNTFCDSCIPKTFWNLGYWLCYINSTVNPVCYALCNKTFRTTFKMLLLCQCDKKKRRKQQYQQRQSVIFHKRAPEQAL

elevation of an ACh EC20 / activation at M3 (M3): only modest activation | leftward shift of the ACh CRC at M5 (M5 [1]): > 50 fold
SMILES: O=C1C(=O)N(Cc2ccc(-c3ccccc3)cc2)c2ccc(OC(F)(F)F)cc21 [6a]

leftward shift of the ACh CRC at M5 (M5 [1]): > 50 fold
SMILES: O=C1C(=O)N(Cc2ccc(-c3ccsc3)cc2)c2ccc(OC(F)(F)F)cc21 [6b]

SMILES: O=C1C(=O)N(Cc2ccc(Br)cc2)c2ccccc21 [VU0119498]
activity at M2 (M2; Gi/o-coupled M2, cells co-transfected with Gqi5): devoid of activity | activity at M4 (M4; Gi/o-coupled M4, cells co-transfected with Gqi5): devoid of activity

SMILES: COc1ccc(CN2C(=O)C(=O)c3cc(OC(F)(F)F)ccc32)cc1 [VU0238429]
leftward shift of the ACh CRC at M5 (M5 [2]): 14 fold | increase of ACh affinity for M5 (M5 [3]; 30 μM compound): ~ 11 fold | displacement of [3H]-NMS from binding to M5 (M5 [3]): did not displace

elevation of an ACh EC20 at M2 (M2; [4]): no elevation | elevation of an ACh EC20 at M1 (M1): no elevation | elevation of an ACh EC20 / activation at M3 (M3): no elevation | leftward shift of the ACh CRC at M5 (M5 [1]): ~ 5 fold | elevation of an ACh EC20 at M4 (M4; [4]): no elevation
SMILES: O=C1C(=O)N(Cc2ccc(Oc3ccccc3)cc2)c2ccc(OC(F)(F)F)cc21 [VU0400265]

SMILES: COc1ccc(CN2C(=O)C(=O)c3ccc(OC(F)(F)F)cc32)cc1 [compound 11]
mAChR selectivity (M1–M4): lost

SMILES: O=C1C(=O)N(Cc2ccc(-c3ccccc3)cc2)c2cc(OC(F)(F)F)ccc21 [compound 12]
mAChR selectivity (M1–M4): lost
